# Assay outcomes (PubChem)
# Hits are enriched below; roughly 1.6% of the tested compounds scored in any of these assays.
# SKN-1 block – suppressors of acrylamide-induced Pgst-4::GFP reporter in worms, primary screen, SKN-1 inhibitor project, whole organism, uHTS, GFP/RFP fluorescence ratio, strain VP596; C. elegans VP596 Pgst-4::GFP/RFP ratio, 24 h; inhibition, % at 21.8 µM; 360,000 compounds, 0.49% hits; AID 624304, 2012;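 active = interference check ratio from 0.5 to 1.5 plus GFP to RFP signal ratio inhibition reaching or exceeding a fixed threshold, cut at about 30% in these data, passing the limit was not always enough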
# Arrestin-AP2 inh – inhibitors of beta-arrestin/AP2 binding, primary screen, biochemical, GPCR trafficking, flow cytometry. beta-arrestin 1 C-terminal peptide binding to AP2 beta2-adaptin appendage (human). FITC-arrestin peptide / GST-AP2 beads; AP2 beta2 appendage carries R879A mutation. inhibition, % at 10 µM. 340,000 compounds, 0.31% hits;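 active = inhibition above a set limit, near 3 SD of compounds lacking own fluorescence, cut at about 54% in these data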;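 note: plate controls were DMSO wells for no effect and 5 µM unlabelled arrestin peptide for full effect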
#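 System: GST-AP2 R879A glutathione beads | Also added: FITC-arrestin peptide, 50 nM | Times: 12 min plus 1 h, RT | Signal: Bead flow cytometry, FITC channel | Buffer or medium: PBS with 0.05% Tween 20 and 0.1% BSA | Read-out basis: Percent drop in bead-associated FITC signal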
# TbMetRS inhib – T. brucei MetRS inhibitors, primary screen, biochemical, luminescence; purified T. brucei MetRS, ATP depletion, Kinase-Glo luminescence; inhibition, % at 11.9 µM; 360,000 compounds, 0.4% hits; AID 624268, 2012;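 active = inhibition above a per-plate cutoff of the control wells' mean inhibition plus 3 SD, cut at about 5.5% in these data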;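 note: 0% = DMSO wells median and 100% = median of wells with control inhibitor compound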
#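 Measured by: Kinase-Glo luciferase luminescence reporting remaining unconsumed ATP. Material: purified T. brucei MetRS enzyme. Doses: 11.9 µM compound single dose, 0.9% DMSO. Medium: HEPES buffer containing pyrophosphatase, BSA, spermine, DTT. Times: 15 min preincubation, 2 h reaction, all 25 °C. Reagent: methionine, ATP and bulk E. coli tRNA.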
# Rin1 Abl inh – inhibitors of Rin1-Abl protein binding, primary screen, biochemical, TR-FRET; Tyrosine-protein kinase ABL1 (Homo sapiens) + Ras and Rab interactor 1 (Homo sapiens), …; 360,000 compounds, 0.4% hits; inhibition, % at 7.35 µM; AID 588664, 2011; in the data active = inhibition above about 5%, passing the limit was not always enough
# MT1-MMP act inh – blockers of MT1-MMP proenzyme processing, primary screen, HT1080 RFP-PRO-GFP cells, GFP/RFP fluorescence; 360,000 compounds, 0.061% hits; Matrix metalloproteinase-14 (Homo sapiens), P50281; GFP/RFP ratio change, % at 20 µM; GFP/RFP ratio fluorescence, overnight; percent of plate control window, DMSO zero;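 active = GFP/RFP ratio change of at least 30% with cell ATP level not reduced by more than half and red fluorescence within 50% of control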
#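 Test system: HT1080 RFP-PRO-GFP cells; Benchmarks: DMSO and RFP-L50D-GFP cell wells; Timing: cells overnight before dosing, compound overnight, 37 °C, 5% CO2; Compound: one 20 µM compound dose with 1% DMSO; Read-out: GFP/RFP fluorescence ratio.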
# An asterisk follows results filed as active; . = no result shown.
SMILES,SKN-1 block,Arrestin-AP2 inh,TbMetRS inhib,Rin1 Abl inh,MT1-MMP act inh
CC1CCC(C(C)C)C(OC(=O)C[n+]2cccc(C(N)=O)c2)C1 (stereo not given),37.9*,8.4,-0.5,-3.1,-14.8
Clc1ccc(-c2ccnc(-n3cccc3)n2)s1,43.0*,21.6,0.4,-6.4,-9.4
N#C/C(=C/c1ccc(Sc2nc3ccccc3[nH]2)o1)c1cccc(Br)c1,-18.2,-5.6,18.6*,-2.0,-22.7
O=C(C[C@H]1C[C@H](C(=O)N2CCOCC2)[C@@]2(CCC3CCCC3)c3[nH]c4cc(-c5ccco5)ccc4c3CCN2C1=O)NCc1ccco1,35.6*,12.6,0.0,-4.2,-24.1
CCCS(=O)(=O)NC(=O)C1(C)CCCN(C(=O)c2cncc(Br)c2)C1 (stereo not given),14.0,.,0.1,-4.5,2.5
O=C(CN1CCN(S(=O)(=O)c2ccc(F)cc2)CC1)Nc1ccc(F)cc1F,0.5,20.8,1.0,1.3,-2.6
O=C(c1nc[nH]c1C(=O)N1CCc2ccccc2C1)N1CCc2ccccc2C1,37.7*,26.3,0.0,4.1,1.0
C=CCOC(=O)Nc1nc(CCNC(=O)OCc2ccccc2)c(C(=O)O)s1,-5.3,.,0.1,.,4.8
COC(=O)c1ccc(-c2ccc(Cl)cc2)nc1C,50.9*,-6.8,-0.4,-3.2,-1.6
CC(Sc1ccc(Cl)cc1)C(=O)NCc1ccc2c(c1)OCO2 (stereo not given),-1.6,26.7,0.4,5.6,-6.1
CN(C(=O)C1Cc2c(-c3ccccc3Oc3ccccc3)ccnc2O1)c1ccccc1 (stereo not given),35.0*,.,-0.2,-3.8,-2.2
O=C(NCc1ccccc1)C(CCc1ccccc1)n1c(=O)c(-c2ccccc2)nc2ccccc21 (stereo not given),-2.8,.,0.1,.,-16.6
CO/N=C/c1ccc(N2CCN(C(=O)c3ccc(C)cc3)CC2)c([N+](=O)[O-])c1,-7.1,9.2,16.5*,-5.3,6.5
Clc1ccc(CSc2ccc(-c3cccnc3)nn2)cc1,37.2*,43.4,-0.4,-3.2,5.2
CN1C(=O)[C@H]2[C@@H](c3ccc(C(F)(F)F)cc3)N[C@]3(CCCN(Cc4ccc(Cl)cc4)C3=O)[C@H]2C1=O,2.1,.,-0.9,-0.4,2.6
COc1cccc(NC(=O)C2(C)CCCN(C(C)C)C2)c1 (stereo not given),-2.7,.,-0.1,-4.3,3.8
Cc1cccc(C)c1NC(=O)C1(C)CN(S(C)(=O)=O)CC(=O)N1CC(F)(F)F (stereo not given),-1.4,.,-0.7,.,5.4
CCCn1c(SCC(=O)c2ccc3c(c2)OCCO3)n[nH]c1=O,43.4*,-9.6,-0.7,-0.9,0.9
O=C(Nc1cccc(Oc2ccccc2)c1)C1Cc2c(-c3ccc4c(c3)OCO4)ccnc2O1 (stereo not given),36.3*,.,-0.3,3.8,-0.8
O=C(C1CCCCC1)N1C[C@@H](O)[C@H](n2cc(-c3ccc(F)cc3)nn2)C[C@@H]1c1ccc(Cl)cc1,7.5,.,-0.7,-0.5,2.4
c1ccc(-c2nc(CSc3nnc(-c4cccs4)o3)cs2)cc1,29.1*,-7.7,-1.1,-6.0,-7.8
O=C(NCC1COc2ccccc2O1)c1cccc(S(=O)(=O)N2CCN(c3ccccc3)CC2)c1 (stereo not given),22.7,-13.3,-0.2,1.7,-4.3
NC(=O)C(c1ccccc1)C1CCCC1 (stereo not given),-33.1,2.2,-1.9,1.0,0.2
CC1CC(=O)Nc2ccccc2N1C(=O)CSc1ccc2ccccc2n1 (stereo not given),0.2,-4.0,-0.7,2.2,11.3
O=C(NCc1ccncc1)[C@@H]1CCCN1C(=O)[C@H]1CCCN1,23.3,.,-0.3,.,2.8
CCN(CC)c1ccc(/C=C2/C(=O)c3ccc(C(=O)O)cc3C2=O)cc1,52.0*,-53.9,-0.6,-4.5,-30.2
Cc1c(C#N)c(O)n(CCO)c(=O)c1N=Nc1ccccc1,39.7*,-0.5,-0.1,-8.4,5.5
COC(=O)c1cc(-c2cccc(OC)c2)n[nH]1,37.1*,3.5,-0.5,0.1,4.3
